The values below come from ChEMBL document CHEMBL3763081, “Synthesis, evaluation and structure-activity relationship of new 3-carboxamide coumarins as FXIIa inhibitors” (Eur J Med Chem, 2016).

In brackets after ≈: the same amount, converted by molar mass. A value given as a limit tells only on which side of the number the result lay.

Data set [1] has as its target T1, Coagulation factor XII (Homo sapiens) (UniProt P00748).
T1 sequence (whole entry): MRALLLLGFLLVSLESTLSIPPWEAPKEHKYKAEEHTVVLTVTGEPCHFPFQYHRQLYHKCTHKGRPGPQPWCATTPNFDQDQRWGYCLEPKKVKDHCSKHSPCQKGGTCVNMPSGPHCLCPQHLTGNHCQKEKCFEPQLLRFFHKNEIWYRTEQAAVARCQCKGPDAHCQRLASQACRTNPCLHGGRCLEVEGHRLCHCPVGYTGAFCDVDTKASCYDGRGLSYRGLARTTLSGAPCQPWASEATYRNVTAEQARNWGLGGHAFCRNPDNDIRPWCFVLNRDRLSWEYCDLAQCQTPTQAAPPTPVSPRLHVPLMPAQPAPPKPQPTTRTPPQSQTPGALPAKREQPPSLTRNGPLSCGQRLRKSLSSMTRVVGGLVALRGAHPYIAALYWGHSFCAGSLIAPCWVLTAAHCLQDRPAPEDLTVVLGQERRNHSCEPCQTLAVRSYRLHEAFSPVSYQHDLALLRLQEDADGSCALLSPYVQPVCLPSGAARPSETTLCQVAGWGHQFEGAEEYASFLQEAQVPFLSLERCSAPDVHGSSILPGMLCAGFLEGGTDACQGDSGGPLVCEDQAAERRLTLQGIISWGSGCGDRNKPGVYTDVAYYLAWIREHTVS
Put plainly: Inhibition of human factor 12a using S-2302 as substrate assessed as para-nitroaniline release at 50 uM preincubated for 10 mins followed by substrate addition measured after 30 mins by HPLC-UV analysis. An outline of the steps:
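Human FXIIa 145 nM in 0.5 mM Tris-Imidazole, 0.15 M NaCl, pH 7.9, preincubated 10 min at 25 C with compound (DMSO). S-2302 (2.5 mM) added and hydrolysis run 30 min, then stopped with 10% acetic acid. Wells diluted 1:1 in acetonitrile. Released p-NA quantified by C18 HPLC-UV at 375 nm (AUC). % inhibition = [1-(AUCdrug/AUCvehicle)]*100.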

Data set [2] can be described thus: Solubility of compound at pH 6.5. The format is physicochemical. The conditions noted are these: buffer.
For data set [3], the target named is Coagulation factor X (Homo sapiens) (UniProt P00742). Put plainly: Inhibition of human factor 10a using S-2765 as substrate at 100 uM preincubated for 10 mins followed by substrate addition measured for 5 mins by microplate reader analysis. An outline of the steps:
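Compound added from DMSO and held with enzyme 10 min at 25 C. S-2765 (1 mM) then added and OD405 followed continuously for 5 min. % inhibition = [1-(slope inhibitor/slope vehicle)]*100.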

Data set [4] has as its target T2, Coagulation factor XII (Homo sapiens, UniProt P00748).
T2 sequence (P00748 whole entry): T1 sequence (whole entry)
The experiment in a line: Inhibition of human factor 12a using S-2302 as substrate assessed as para-nitroaniline release preincubated for 10 mins followed by substrate addition measured after 30 mins by HPLC-UV analysis. An outline of the steps:
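FXIIa IC50 assay. Human enzyme 145 nM in Tris-Imidazole/NaCl buffer, pH 7.9, 10 min at 25 C with compound, then S-2302 (2.5 mM) for 30 min and acetic acid stop. p-NA AUC measured by HPLC-UV at 375 nm. Nine concentrations from 100 nM upward, in duplicate. Sigmoid fit of % inhibition vs log concentration by non-linear regression; values reported as mean with 95% CI.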

In data set [5] the target is T3, Coagulation factor VII (Homo sapiens) (UniProt P08709).
T3 sequence (whole entry): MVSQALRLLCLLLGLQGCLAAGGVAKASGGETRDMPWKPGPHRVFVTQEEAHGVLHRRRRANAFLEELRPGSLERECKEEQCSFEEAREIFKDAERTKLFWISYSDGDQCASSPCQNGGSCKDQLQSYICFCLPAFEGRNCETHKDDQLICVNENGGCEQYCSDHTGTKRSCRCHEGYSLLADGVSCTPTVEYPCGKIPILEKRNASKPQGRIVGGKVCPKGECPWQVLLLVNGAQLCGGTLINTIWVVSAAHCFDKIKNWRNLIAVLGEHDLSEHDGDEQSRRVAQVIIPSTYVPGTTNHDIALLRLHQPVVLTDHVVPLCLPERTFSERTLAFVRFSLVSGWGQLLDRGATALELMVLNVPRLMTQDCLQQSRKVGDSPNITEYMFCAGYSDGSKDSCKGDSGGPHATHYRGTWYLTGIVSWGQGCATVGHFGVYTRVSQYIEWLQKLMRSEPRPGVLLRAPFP
The experiment in a line: Inhibition of human factor 7a using chromozymt-PA as substrate at 100 uM preincubated for 10 mins followed by substrate addition measured for 10 mins by microplate reader analysis. The gist of the method:
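Compound preincubated 10 min at 25 C. Chromozym t-PA (5 mM) added and OD405 monitored continuously for 10 min. Inhibition from slope ratio against vehicle.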

The target in data set [6] is Plasma kallikrein (Homo sapiens) (UniProt P03952). Put plainly: Inhibition of human plasma kallikrein using S-2302 as substrate at 100 uM preincubated for 10 mins followed by substrate addition measured for 5 mins by microplate reader analysis. In kind it is cell-free. The gist of the method: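 Human plasma kallikrein 50 nM in 0.05 M Tris-HCl, 0.5 mM EDTA, 0.05% Tween 20, 0.15 M NaCl, pH 7.4. 10 min preincubation with compound at 25 C, then S-2302 (4 mM). OD405 read continuously for 5 min. % inhibition = [1-(slope inhibitor/slope vehicle)]*100.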

The target of data set [7] is Prothrombin (Homo sapiens) (UniProt P00734). Put plainly: Inhibition of human thrombin using S-2238 as substrate at 100 uM preincubated for 10 mins followed by substrate addition measured for 5 mins by microplate reader analysis. The gist of the method:
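Compound (DMSO) preincubated 10 min at 25 C, then S-2238 (2.5 mM). OD405 monitored continuously for 5 min. Slope-based % inhibition against vehicle control.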

Chain of Coagulation factor X (Homo sapiens) (P00742 41-179 limits assumed): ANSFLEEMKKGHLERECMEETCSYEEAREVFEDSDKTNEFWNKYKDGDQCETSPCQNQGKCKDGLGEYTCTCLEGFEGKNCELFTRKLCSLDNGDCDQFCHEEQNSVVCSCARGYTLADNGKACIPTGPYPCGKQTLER
Chain of Coagulation factor X (Homo sapiens) (P00742 235-488 limits assumed): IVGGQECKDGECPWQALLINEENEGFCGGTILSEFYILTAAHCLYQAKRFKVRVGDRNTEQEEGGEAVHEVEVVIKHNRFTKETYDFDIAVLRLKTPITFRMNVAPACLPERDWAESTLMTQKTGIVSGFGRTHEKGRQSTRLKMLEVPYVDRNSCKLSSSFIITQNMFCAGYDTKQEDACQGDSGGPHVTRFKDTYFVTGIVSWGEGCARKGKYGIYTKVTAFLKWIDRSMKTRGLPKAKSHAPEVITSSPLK
Chain of Plasma kallikrein (Homo sapiens) (P03952 20-390 limits assumed): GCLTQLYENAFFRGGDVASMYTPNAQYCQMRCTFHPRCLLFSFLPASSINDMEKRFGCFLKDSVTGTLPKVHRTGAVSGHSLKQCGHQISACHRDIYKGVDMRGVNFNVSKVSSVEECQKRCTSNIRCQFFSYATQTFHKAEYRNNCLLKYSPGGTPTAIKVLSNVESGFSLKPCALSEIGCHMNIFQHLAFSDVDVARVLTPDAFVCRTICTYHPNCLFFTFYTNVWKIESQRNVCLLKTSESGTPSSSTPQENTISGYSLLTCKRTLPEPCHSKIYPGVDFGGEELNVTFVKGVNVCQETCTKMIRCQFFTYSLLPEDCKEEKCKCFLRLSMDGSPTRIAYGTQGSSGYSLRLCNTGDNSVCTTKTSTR
Chain of Plasma kallikrein (Homo sapiens) (P03952 391-638 limits assumed): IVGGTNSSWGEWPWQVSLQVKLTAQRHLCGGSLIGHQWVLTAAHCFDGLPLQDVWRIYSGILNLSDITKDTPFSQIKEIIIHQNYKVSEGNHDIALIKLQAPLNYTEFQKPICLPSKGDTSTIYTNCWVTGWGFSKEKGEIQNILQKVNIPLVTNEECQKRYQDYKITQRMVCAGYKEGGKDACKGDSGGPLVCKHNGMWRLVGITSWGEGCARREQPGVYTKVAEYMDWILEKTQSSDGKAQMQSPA

As a reminder, the inhibition is the relative decrease from the control value, in per cent. As a reminder, the solubility is the concentration that dissolves in the medium under given conditions. The low end stands for a poorly soluble substance, the high end for a readily soluble substance. Regarding `CN(C)CCNC(=O)c1cc2cc(Br)cc(Br)c2oc1=O`, the inhibition in data set [1] is 30%. Moreover, the concentration in solution in data set [2] (solubility) was 3 mg/mL (≈ 7180 µM).
One may read the IC50 as the concentration that inhibits the measured activity by half. With `O=C(Nc1ccc(O)cc1)c1cc2cc(Cl)cc(Br)c2oc1=O`, the inhibition was below 10% in data set [3]; below 10% in data set [5]; 90% in data set [1]; below 10% in data set [6]; below 10% in data set [7]. The IC50 in data set [4] amounted to 41 µM. The amount in solution in data set [2] (solubility) came to 0.0015 mg/mL (≈ 3.8 µM).
In the case of `O=C(Nc1ccccc1)c1cc2cc(CN3CCCCC3)ccc2oc1=O`, the inhibition in data set [1] worked out at 28%. The compound also came in with a solubility in data set [2] of 0.7 mg/mL (≈ 1930 µM).
For `O=C(Nc1ccccc1)c1cc2cc(CN3CCCC3)ccc2oc1=O`, in data set [1], the inhibition was 21%. In addition, the concentration in solution in data set [2] (solubility) was 3.4 mg/mL (≈ 9760 µM).
With `O=C(Nc1cc(Cl)ccc1O)c1cc2cc(Cl)cc(Br)c2oc1=O`, the inhibition in data set [3] is below 10%; in data set [5] it was below 10%; in data set [1], 99%; in data set [6], below 10%; in data set [7] it was below 10%. For the same compound, in data set [4], the IC50 turned out to be 5 µM. This compound displayed a solubility in data set [2] of 0.0001 mg/mL (≈ 0.233 µM).
Turning to `O=C(Nc1cccc(O)c1)c1cc2cc(Cl)cc(Br)c2oc1=O`, the inhibition in data set [3] was below 10%; in data set [5], below 10%; in data set [1] it was 90%; in data set [6], below 10%; in data set [7], below 10%. Besides, in data set [4], the IC50 was found to be 34 µM. Besides, in data set [2], the solubility turned out to be 0.0014 mg/mL (≈ 3.55 µM).
On to `Cl.NCc1ccc2oc(=O)c(C(=O)Nc3ccccc3)cc2c1`, for which the inhibition in data set [1] was 26%. This compound came in with a solubility in data set [2] of 9.9 mg/mL.
The corresponding values for `O=C(O)c1cc(Cl)ccc1NC(=O)c1cc2cc(Cl)cc(Br)c2oc1=O` are 75% and 0.036 mg/mL (≈ 78.8 µM).
As to `NCCNC(=O)c1cc2cc(Cl)cc(Br)c2oc1=O.O=C(O)C(F)(F)F`, the inhibition in data set [1] came to 23%. This compound showed a solubility in data set [2] of 61.9 mg/mL.
The corresponding values for `CN(C)CCNC(=O)c1cc2cc(Cl)cc(Cl)c2oc1=O` are 29% and 2.2 mg/mL (≈ 6680 µM).
For `O=C(Nc1ccccc1)c1cc2cc(CO)ccc2oc1=O`, the inhibition in data set [1] came out at 14%. The amount in solution in data set [2] (solubility) came to 0.052 mg/mL (≈ 176 µM).
The corresponding values for `O=C(NCCN1CCOCC1)c1cc2cc(Br)cc(Br)c2oc1=O` are 14% and 0.5 mg/mL (≈ 1090 µM).
Take `O=C(NCCN1CCOCC1)c1cc2cc(Cl)cc(Cl)c2oc1=O`: in data set [1], the inhibition was 20%. Besides, the solubility in data set [2] came to 0.4 mg/mL (≈ 1080 µM).
The corresponding values for `O=C(Nc1ccccc1)c1cc2cc(CN3CCOCC3)ccc2oc1=O` are 18% and 0.048 mg/mL (≈ 132 µM).
The corresponding values for `CN(C)CCNC(=O)c1cc2cc(Cl)cc(Br)c2oc1=O` are 26% and 2.4 mg/mL (≈ 6420 µM).
With `O=C(Nc1ccccc1)c1cc2cc(Cl)cc(Br)c2oc1=O`, the inhibition is below 10% in data set [3]; below 10% in data set [5]; 90% in data set [1]; below 10% in data set [6]; below 10% in data set [7]. The IC50 in data set [4] amounted to 16 µM. In data set [2], the solubility stood at 0.00059 mg/mL (≈ 1.56 µM).
`O=C(NCCN1CCOCC1)c1cc2cc(Cl)cc(Br)c2oc1=O`: the inhibition in data set [1] worked out at 17%. Further, the solubility in data set [2] is 0.4 mg/mL (≈ 962 µM).
Turning to `O=C(Nc1ccc(Cl)cc1O)c1cc2cc(Cl)cc(Br)c2oc1=O`, the inhibition in data set [3] is below 10%; in data set [5], below 10%; in data set [1], 99%; in data set [6], below 10%; in data set [7] it was below 10%. Further, the IC50 in data set [4] was found to be 8 µM. Also, the concentration in solution in data set [2] (solubility) was 0.00011 mg/mL (≈ 0.256 µM).
For the compound `CCN(CC)Cc1ccc2oc(=O)c(C(=O)Nc3ccccc3)cc2c1`, the inhibition in data set [1] is 14%. The same compound came in with a solubility in data set [2] of 2.9 mg/mL (≈ 8280 µM).
`O=C(Nc1ccccc1O)c1cc2cc(Cl)cc(Br)c2oc1=O`: the inhibition in data set [3] is below 10%; in data set [5], below 10%; in data set [1] it was 99%; in data set [6] it was below 10%; in data set [7], below 10%. Also, in data set [4], the IC50 stood at 7 µM. In addition, the solubility in data set [2] stood at 0.00071 mg/mL (≈ 1.8 µM).
